FLuc inhib CS: firefly luciferase enzyme inhibitors, primary screen, artefact control for luciferase-based inhibitor screens, biochemical, luminescence, ATPLite; Luciferin 4-monooxygenase (Photinus pyralis), P08659; 10 min; inhibition, % at 10 µM; 200,000 tested, 1.5% active;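 active means inhibition above about 50% when tested at 10 µM, limit read from the data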
Target sequence (P08659 whole entry, looked up): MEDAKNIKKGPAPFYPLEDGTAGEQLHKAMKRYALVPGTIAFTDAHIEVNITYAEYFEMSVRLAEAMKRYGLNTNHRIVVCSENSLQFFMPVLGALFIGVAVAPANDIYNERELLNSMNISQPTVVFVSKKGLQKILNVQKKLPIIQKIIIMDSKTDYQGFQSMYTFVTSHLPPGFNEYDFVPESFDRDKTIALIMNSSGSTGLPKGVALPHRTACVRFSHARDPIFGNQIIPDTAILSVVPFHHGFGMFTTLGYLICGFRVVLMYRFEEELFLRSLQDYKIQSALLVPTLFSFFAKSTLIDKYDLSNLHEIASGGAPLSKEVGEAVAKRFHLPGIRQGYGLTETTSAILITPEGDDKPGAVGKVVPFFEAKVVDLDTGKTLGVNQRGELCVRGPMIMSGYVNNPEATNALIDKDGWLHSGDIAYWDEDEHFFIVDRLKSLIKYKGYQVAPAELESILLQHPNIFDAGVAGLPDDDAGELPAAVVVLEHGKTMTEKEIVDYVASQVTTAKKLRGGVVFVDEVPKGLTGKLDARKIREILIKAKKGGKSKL
PPC-1+TRAIL kill: compounds killing PPC-1 cancer cells with TRAIL present, primary screen, TRAIL potentiator project, ATPLite luminescence, uHTS | PPC-1 cells + TRAIL, ATPLite viability luminescence | cell killing (% activity), % at 4 µM or 5 µM | 220,000 tested, 0.41% active | AID 1443, 2008;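 active means cell killing above 50% in the first pass at 4 µM, then a duplicate retest at 5 µM averaging 50% or more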;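 further: plate controls were cells with TRAIL plus DMSO for no effect and medium-only wells lacking cells for full effect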
STAT3 inh: IL-6 driven STAT3 reporter inhibitors, primary screen, U3A cells, luciferase, luminescence, MLSCN library; IL-6 STAT3-luciferase reporter; host cell line lacks STAT1; inhibition, % at 5.5 µM; 190,000 tested, 0.89% active; AID 862, 2007;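 active means inhibition above the mean inhibition across all screened compounds plus 3 SD, cut at about 44% in these data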;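 further: 0% = DMSO only wells and 100% = 100 µM nifuroxazide control wells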
FLuc act counter: FLuc activators, initial screening, artefact control for FLuc-dependent activation tests, biochemical, ATPlite luminescence. 200,000 tested, under 10 active. Luciferin 4-monooxygenase (Photinus pyralis), P08659. activation factor at 10 µM. ATPlite luciferase biochemical, 10 min; 0 = ATP-free wells, 1 = DMSO control. AID 1027, 2008;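 active means luciferase activation factor, scaled between plate controls, of at least 2 with compound at 10 µM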
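System: luciferase plus luciferin reagent, cell-free; medium: PBS as buffer for the ATP substrate; dosing: test compounds dosed from 2 mM stocks in 100% DMSO; timing: 10 min post-reagent at room temperature; measured by: luminescence measurement of luciferase light output; evaluation: luciferase activation, seen as luminescence increase over controls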
HSP90 inh: HSP90 inhibitors, primary screen, cell lysate, luminescence | Heat shock protein HSP 90 (rabbit reticulocyte lysate; luciferase refolding) | Rabbit reticulocyte lysate, luciferase refolding luminescence, 3 h | inhibition, % at 5.6 µM | 290,000 tested, 0.91% active | AID 1789, 2009;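 active means inhibition above the screen-wide mean plus 3 SD, computed separately per campaign, cut at about 16% in these data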;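 further: 0% = DMSO wells and 100% = 60 µM geldanamycin wells; inhibitors lower the luminescence because luciferase stays unfolded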
C8 TRAIL sens: viability loss with TRAIL in NB7+C8 cells, primary screen, TRAIL sensitizer project, cell-based, ATPlite luminescence | inhibition (viability loss, TRAIL sensitization), % at 10 µM | 360,000 tested, 1% active;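 active means compounds causing at least 50% loss of cell viability in the single-dose screen, relative to plate controls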
An asterisk follows results filed as active; . = no result given. Shown are actives, neighbours in structure and some others; about 2.2% of the full set was active somewhere.

SMILES | FLuc inhib CS | PPC-1+TRAIL kill | STAT3 inh | FLuc act counter | HSP90 inh | C8 TRAIL sens
O=C(NNC(=O)C1COc2ccccc2O1)c1ccccc1O (configuration not stated) | . | . | . | . | . | 12
NC1=C(Cl)C(=O)c2ccccc2C1=O | . | . | . | . | . | 27
CCOC(=O)NC(=O)CSc1nc(C)cc(C)c1C#N | 36 | 37 | 28 | 0.6 | 8 | 72*
CCOc1cc(/C=N/Nc2ncnc(Cl)c2N)ccc1O | 65* | 32 | 4 | 0.3 | -2 | 19
Cc1cccc2c(CC(=O)Nc3ccccc3)noc12 | -9 | -5 | 20 | 1.1 | 0 | 9
CCc1ccc(Nc2nnc(SCC(=O)c3c(N)n(C4CC4)c(=O)[nH]c3=O)s2)cc1 | . | . | . | . | . | 61*
O=C(Nc1ccccc1NC(=O)c1c(F)c(F)c(F)c(F)c1F)c1c(F)c(F)c(F)c(F)c1F | -7 | -16 | 6 | 1.1 | 3 | 82*
CCN(CC)CCNc1cc(C)c(C#N)c2nc3ccccc3n12 | . | . | . | . | 3 | -12
Cc1ccc(-c2nn(-c3ccccc3)cc2NC(=O)CCl)cc1 | 6 | 28 | 10 | 0.9 | 7 | 56*
CCC(NC(=O)Nc1nnc(C(F)(F)F)s1)(C(F)(F)F)C(F)(F)F | -9 | 41 | 99* | 1.1 | -1 | 44
COc1cc(NC(=O)CN2CCCCCC2)cc(OC)c1 | . | . | . | . | -8 | -4
CCOC(=O)c1nnn2c1nc(SCC(C)=O)c1ccccc12 | . | 12 | . | . | 9 | -7
Cc1cc(C(=O)COC(=O)C2=NNC(=O)CC2)c(C)n1-c1ccccc1 | 64* | 45 | 12 | 0.4 | 3 | -2
Oc1ccc(/C=N\Nc2nncc(-c3ccccc3)n2)cc1 | . | 21 | . | . | 0 | 18
COc1ccc(/C=C2/SC(=O)NC2=O)cc1 | 54* | 14 | 0 | 0.5 | 3 | 19
O=C(c1ccc(N2CCCCC2)c([N+](=O)[O-])c1)N1CCN(S(=O)(=O)c2ccccc2)CC1 | . | . | . | . | . | 5
CSc1ccccc1C(=O)OCC(=O)NC1CCCCCCC1 | . | . | . | . | . | 6
N#C/C(=C(/O)c1ccc(-c2cccc([N+](=O)[O-])c2)o1)c1nc2ccccc2s1 | 66* | 25 | -20 | 0.3 | -5 | 31
CCn1cc(/C=N\NC(=O)Cc2ccc(Cl)cc2)cn1 | -1 | -19 | -2 | 1 | -1 | -12
O=C(C[C@@H]1CC[C@H](NC(=O)Nc2ccc(F)cc2)[C@@H](CO)O1)NCc1cccc(F)c1 | . | . | . | . | . | -8
COc1ccccc1N=C1NC(=O)/C(=C/c2ccc(N(C)C)cc2)S1 | . | . | . | . | -1 | 49*
CN(C)c1ccc(C(=O)/C=C/c2ccccc2)cc1 | 78* | 8 | 13 | 0.2 | 2 | 18
N#Cc1cccc2c1-c1ccccc1/C2=N/NC(N)=S | . | . | . | . | 6 | -5
N#Cc1ccccc1NC(=O)COC(=O)/C=C/c1cn(-c2ccccc2)nc1-c1ccc(Cl)cc1 | -4 | 16 | 11 | 1 | 0 | 61*
CCCCCN(C(=O)CCC(=O)OCC(=O)N(CC)C1CCCCC1)c1c(N)n(CCCC)c(=O)[nH]c1=O | . | . | . | . | . | -12
SMILES | FLuc inhib CS | PPC-1+TRAIL kill | STAT3 inh | FLuc act counter | HSP90 inh | C8 TRAIL sens
O=C1C(=Cc2ccc(Cl)cc2)Cc2ccccc21 | . | . | . | . | . | 16
O=C(Nc1cccc(NC(=O)c2cccs2)c1)c1ccc([N+](=O)[O-])o1 | . | 37 | . | . | 33* | 34
CCOC(=O)c1cccc(N2C(N)=NC(N)=NC2(C)C)c1 | -4 | 15 | 10 | 1 | 1 | 67*
N#Cc1cc([N+](=O)[O-])cnc1Nc1ccccc1 | -5 | 16 | -2 | 1.1 | -1 | -1
CC(CCN1CCN=C1Nc1ccccc1)c1ccccc1 (configuration not stated) | . | . | . | . | -4 | -13
CCOc1ccc2oc(C(=O)Nc3cc(C)ccn3)c(C)c2c1 | . | . | . | . | . | 70*
CC(=O)c1ccc(N2CCN(CC(=O)Nc3ccccc3C(=O)NC3CC3)CC2)c(F)c1 | . | . | . | . | . | -1
COc1ccc(-c2csc3nc(C(C)(C)C)oc(=O)c23)cc1OC | -4 | 35 | 8 | 1 | -3 | -2
Oc1c(C=NCc2ccccc2)sc2ccccc12 | 19 | 2 | -2 | 0.8 | 24* | 8
C=CC(=O)N1C/C(=C/c2ccc(Cl)cc2)C(=O)/C(=C\c2ccc(Cl)cc2)C1 | . | . | . | . | . | 93*
CCOC(=O)C1=C(C)NC(=O)C1CC(=O)O (configuration not stated) | -5 | 15 | 4 | 1 | 2 | 0
Cn1cnnc1SCc1ccc(C(=O)N/N=C/c2cccs2)cc1 | 65* | 23 | 4 | 0.4 | -1 | 28
O=C(Nc1cccc(C(F)(F)F)c1)C12CC3CC(CC(C3)C1)C2 | -1 | 18 | 8 | 1 | 4 | -4
O=C(COc1cccc(NC(=O)c2cccc([N+](=O)[O-])c2)c1)c1ccc(Br)cc1 | 3 | -10 | 18 | 1 | 4 | -2
Cc1ccc(Oc2ccc(NS(=O)(=O)c3cccc(C(=O)O)c3)cc2)cc1 | . | . | . | . | . | -2
CC(C)n1cnc2cc(NCc3nc4ccccc4n3C)ccc21 | 54* | 35 | -4 | 0.5 | 16* | 32
S=c1[nH]ncn1/N=C/c1ccco1 | . | . | . | . | . | 6
Cc1cc(C)nc(NC(N)=NCCc2c[nH]c3ccccc23)n1 | -7 | 30 | 46* | 1.1 | 0 | 2
COC(=O)c1sc2nc3c(cc2c1N)CCCC3 | 60* | 18 | 17 | 0.4 | 1 | 30
COc1ccc(NC(=O)CSc2ncnc3c2cnn3CCc2ccccc2)cc1 | -6 | -5 | 46* | 1.1 | -2 | 3
O=[N+]([O-])c1ccc(O)c(/C=N/NC2=NS(=O)(=O)c3ccccc32)c1 | 69* | 22 | -1 | 0.3 | 3 | 3
CC(C)N(CCc1ccncc1)C(=O)Nc1ccc(Cl)c(Cl)c1 | -5 | 16 | 16 | 1 | 1 | -5
COCc1c(C(=O)NCC(c2ccco2)N2CCCC2)oc2ccccc12 (configuration not stated) | . | . | . | . | . | 5
COc1cccc(-c2nc3ccc(C(=O)N4CCCC(O)C4)cc3o2)c1 (configuration not stated) | . | . | . | . | -2 | 13
COc1ccccc1-c1cc(C(=O)Nc2cccnc2)no1 | 62* | 46 | -7 | 0.4 | 1 | 43
CCOc1nc(C)cc(C)c1S(=O)(=O)c1cccc(Cl)c1 | . | . | . | . | 11 | -9

Screening results: PubChem BioAssay, several laboratories
